Data: publication PMC4013241 (Molecular cancer therapeutics, 2014)

Assays:
Type in all cases: cell-based, human
[1] = test system: U87 cells; test: Flow cytometric cell cycle analysis; details: 24 h, 13.3 μM GFN, control 66 ± 0.9%
[2] = test system: U87 cells; test: Annexin V apoptosis by flow cytometry; details: 24 h
Summary of the method: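 U87 cells in 12-well plates, cultured overnight, then exposed 24 h to test compound (6.3 μM), an EGFR inhibitor (13.3 μM) or both. Floating and attached cells were pooled and stained with Annexin V-FITC (10 μg/ml) in HEPES-buffered saline (pH 7.4) with Ca2+ and Mg2+. Flow cytometry at 5000 events/sample. Reported as mean ± S.D. of three experiments.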

[3] = test system: p-Akt, phosphorylation of its downstream proteins and p-Erk; test: Western blot of p-Akt, its downstream proteins and p-Erk in U87 cells; details: 70 μM ON1231120 or 10 μM ON1231320, 1 h
Summary of the method: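 U87 cells on 10 cm plates, 1 h exposure to test compound. Lysates were prepared in buffer with PMSF and phosphatase/protease inhibitors, sonicated, held 30 min on ice and cleared at 21,000 × g for 10 min at 4°C. Blotting used 20 μg protein on SDS-PAGE and PVDF, blocked in 5% nonfat milk. Primary antibodies 1 h at room temperature or overnight at 4°C.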

SMILES	percentage of cells in the G1 phase [1]	apoptotic cell death (Annexin V staining) [2]	effects on p-Akt, its downstream proteins and p-Erk [3]
COc1cc2ncnc(Nc3ccc(F)c(Cl)c3)c2cc1OCCCN1CCOCC1 [GFN, gefitinib, reference compound]	80.9 ± 2.5%	did not cause apoptotic cell death	–
Cn1c(=O)c(S(=O)(=O)c2ccc(F)cc2F)cc2cnc(Nc3ccc4[nH]ccc4c3)nc21 [ON1231320]	–	–	negligible effects
